# CHRM4 antagonist: human M4 muscarinic receptor antagonists, primary screen, CHO cells, Fluo-8 calcium fluorescence. Muscarinic acetylcholine receptor M4 (Homo sapiens), P08173. CHO-hM4 cells, ACh EC80. inhibition, % at 3 µM. 0.73% of 360,000 active. AID 624125, 2012;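 active means inhibition above its plate's cutoff, the mean inhibition of sample wells plus 3 SD, cut at about 27% in these data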
# Target sequence (P08173 whole entry, looked up): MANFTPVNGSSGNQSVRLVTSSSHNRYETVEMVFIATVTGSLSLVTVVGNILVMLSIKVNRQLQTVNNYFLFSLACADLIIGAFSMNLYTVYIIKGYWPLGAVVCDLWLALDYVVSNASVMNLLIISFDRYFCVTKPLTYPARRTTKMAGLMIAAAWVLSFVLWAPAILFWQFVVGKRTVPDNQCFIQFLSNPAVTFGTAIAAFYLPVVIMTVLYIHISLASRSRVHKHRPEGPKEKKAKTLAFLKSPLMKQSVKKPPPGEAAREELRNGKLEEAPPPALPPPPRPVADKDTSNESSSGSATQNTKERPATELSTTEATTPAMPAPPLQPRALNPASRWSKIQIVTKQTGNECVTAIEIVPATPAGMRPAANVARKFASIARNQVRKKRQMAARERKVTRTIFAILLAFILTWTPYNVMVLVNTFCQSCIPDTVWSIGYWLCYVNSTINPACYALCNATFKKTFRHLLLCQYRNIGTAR
# CHRM4 agonist: human M4 muscarinic receptor agonists, primary screen, CHO-K1 cells, Fluo-8 calcium fluorescence; Muscarinic acetylcholine receptor M4 (Homo sapiens), P08173; CHO-K1 hM4/Gqi5; vehicle 0%, full acetylcholine response 100%; activation, % at 3 µM; 0.14% of 360,000 active;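 active means activation above the run mean over all test wells plus 3 SD, cut at about 32% in these data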;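 further: peak over basal fluorescence ratio per well then scaled between controls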
# M5 PAM: human M5 muscarinic receptor positive allosteric modulators, primary screen, CHO-K1 cells, Fluo-8 calcium fluorescence; Muscarinic acetylcholine receptor M5 (Homo sapiens), P08912; CHO-K1 hM5, ACh EC20 PAM; 0% = ACh EC20, 100% = ACh EC100; activation, % at 3 µM; 0.3% of 360,000 active;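 active means activation above the run cutoff, the mean activation of all test compounds plus 3 SD, cut at about 18% in these data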
#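 Measured by: Fluo-8 calcium fluorescence; material: human M5 receptor in CHO-K1 cells; schedule: Post-acetylcholine fluorescence recording 140 s; benchmarks: low control EC20 acetylcholine (0%), high control EC100 acetylcholine (100%); read-out: Max/basal fluorescence ratio as % of EC20–EC100 ACh window; compound: single dose, 3 µM nominal final test concentration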
# CHRM4 PAM: human M4 muscarinic receptor positive allosteric modulators, primary screen, CHO-K1 cells, Fluo-8 calcium fluorescence. CHO-K1 hM4/Gqi5, ACh EC20; 0% = ACh EC20, 100% = maximal ACh. Muscarinic acetylcholine receptor M4 (Homo sapiens), P08173. 0.4% of 360,000 active. activation, % at 3 µM;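 active means activation above its plate's cutoff, the mean activation of sample wells plus 3 SD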
# M5 ag: human M5 muscarinic receptor agonists, primary screen, CHO-K1 cells, Fluo-8 calcium fluorescence; AID 624037, 2012; Muscarinic acetylcholine receptor M5 (Homo sapiens), P08912; CHO-K1 hM5 cells; 0% DMSO wells, 100% maximal acetylcholine response; activation, % at 3 µM; 0.19% of 360,000 active;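 active means activation above the run's mean over test compounds plus 3 SD, cut at about 23% in these data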;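 further: signal is peak over basal fluorescence ratio across the kinetic read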
# CHRM5 antagonist: human M5 muscarinic receptor antagonists, primary screen, CHO cells, Fluo-8 calcium fluorescence. 0.59% of 360,000 active. Muscarinic acetylcholine receptor M5 (Homo sapiens), P08912. inhibition, % at 3 µM. CHO-hM5 cells, ACh EC80. AID 624040, 2012;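 active means inhibition above a per-plate cutoff, the mean of that plate's test compounds plus 3 SD, cut at about 27% in these data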
# Hits are given with their value; n = inactive; ! = not active in a repeat. A selection: hits, their analogues and other compounds. The true share with any hit is near 1.8%.
SMILES,CHRM4 antagonist,CHRM4 agonist,M5 PAM,CHRM4 PAM,M5 ag,CHRM5 antagonist
CCCCCCCN1C(N(C)C)=NC[C@@H]1Cc1ccccc1,32.4,n,n,n,n,n
Cn1nc(C(C)(C)C)c([N+](=O)[O-])c1C(=O)Nc1ccccc1,n,n,n,n,n,n
CN(C)c1cccc(C(=O)NNC(=O)C23CC4CC(CC(C4)C2)C3)c1,n,n,n,n,n,n
CCc1ccc(C(C)NC(=O)COC(=O)c2ccc(-n3cnnn3)cc2)cc1 (stereo not given),n,n,n,n,n,n
CCN(CC)c1ccc(/C=C/c2ccc3ccc(OC)cc3[n+]2CC)cc1,36,n,n,n,n,49
C#CCN(C[C@@H]1[C@@H](OC(=O)NCC2CCCCC2)[C@@H](OC(=O)NCC2CCCCC2)Cn2c(=O)n(CCCCCC)c(=O)n21)S(=O)(=O)c1ccc(C)cc1,n,n,n,n,n,n
O=C(CN(Cc1ccco1)C(=O)c1cc(=O)[nH]c2ccccc12)Nc1ccccc1C(F)(F)F,n,n,n,n,n,n
O=C(CN1CCOCC1)NCCc1ccccc1,n,n,n,24,n,n
C[N+](C)(C)CCOC(=O)C1(c2ccccc2)CCCC1,97,n,n,n,n,99
CN(C)/C=C1\C=C2C(=O)c3ccccc3N2C1=O,n,64.8,n,n,109.8,n
COCCNc1oc(Cc2cccc3ccccc23)nc1C#N,n,n,n,n,n,n
Fc1ccc(C2CCNCC2COc2ccc3c(c2)OCO3)cc1 (stereo not given),n,n,n,n,n,n
COC(=O)c1cc(NC(=O)/C=C/c2ccc3c(c2)OCO3)cc(C(=O)OC)c1,36,n,n,n,n,n
O=C(CCCCCn1c(=O)[nH]c2ccsc2c1=O)N1CCCCC1,n,n,n,n,n,n
C=C[C@@H]1c2cc(C)ccc2N(S(=O)(=O)c2ccc(C)cc2)[C@H](c2ccccc2)C1(C#N)C#N,n,n,19.4,n,n,n
Fc1ccccc1CN1CCCCCCC1,n,n,n,n,n,n
O=C(Nc1ccc(Cl)cc1)Nc1ccc(N2CCCC2)c(S(=O)(=O)Nc2ccccc2Cl)c1,n,n,n,n,n,27
CCOc1ccc(NC(=O)C[n+]2ccc(N(C)C)cc2)cc1,n,n,n,n,n,n
COc1ccnc(Oc2ccccc2)c1C(=O)N/C=N/OCc1ccc(F)cc1Cl,n,35,n,n,n,n
CC(O)(C#CCN1CCCC1)c1ccccc1 (stereo not given),n,n,n,n,n,n
CCCCCCCCCC[n+]1cccc(C(=O)N(CC)CC)c1,44.1,n,n,n,n,n
COc1ccccc1CN1CC(C(=O)N(C)Cc2[nH]c3ccccc3c2C)CCC1=O (stereo not given),n,n,n,n,n,n
COc1ccc(CSCCc2n[nH]c(=S)n2-c2ccccc2)cc1,48,n,n,n,n,n
C=C1CC2(OC1=O)c1ccccc1CCc1ccccc12,47.6,n,n,n,n,n
COc1ccc(N(CC(=O)NCCc2ccccc2)C(=O)c2csnn2)cc1OC,n,n,n,n,n,n
SMILES,CHRM4 antagonist,CHRM4 agonist,M5 PAM,CHRM4 PAM,M5 ag,CHRM5 antagonist
COC(=O)CSc1nc2ccc(NC(=O)CSc3nnnn3Cc3ccccc3)cc2s1,27,n,n,n,n,n
CN(C)N(Cc1ccccc1)C(=O)C(O)(c1ccccc1)c1ccccc1,n,n,n,n,n,n
CC(=O)Nc1c(C#N)c(-c2ccccc2)c(C#N)c(=O)n1-c1ccc(C)cc1,n,n,n,n,n,n
COc1ccc(F)cc1-c1cc(C(=O)NCc2ccccc2)[nH]n1,n,n,n,n,n,n
C=C(C)CN(CC)C(=O)CN1C(=O)NC(C)(c2ccc3ccccc3c2)C1=O (stereo not given),n,n,n,n,n,n
CCc1cc(Cn2nc(-c3ccccc3)cc2C(=O)NCc2ccccc2OC)on1,n,n,n,n,n,n
Fc1ccc([C@@H]2CCNC[C@H]2COc2ccc3c(c2)OCO3)cc1,34!,n,n,n,n,30!
O=C(CCCCC(=O)NCc1cccs1)NCc1cccs1,n,n,n,n,n,n
Cc1ccc(-c2nc3ccc(C)cn3c2CC2CCCCC2)cc1,n,n,n,n,n,n
CN(Cc1ccccc1N1CCCC1)C(=O)c1cc2cc(Cl)ccc2o1,n,n,n,n,n,n
COc1cc(/C=C2\SC(=S)N(NC(=O)c3ccc(O)c(OC)c3)C2=O)ccc1O,n,35.2,n,n,25.0,n
COc1cc(C=O)ccc1OCCCOc1ccccc1C(=O)O,n,n,n,32,n,n
Cc1nc(C(F)(F)F)ccc1C(=O)N1CCC1(C)C(=O)NS(=O)(=O)c1ccc(C(C)(C)C)cc1 (stereo not given),n,n,n,n,n,n
O=C(C=Cc1ccccc1)CC(c1ccccc1)N1CCOCC1 (stereo not given),n,n,n,n,n,n
CC(O)CN(C)CC/C=C1/c2ccccc2CSc2ccccc21 (stereo not given),n,n,n,n,n,n
NCC/C=C1/c2ccccc2CSc2ccccc21,n,n,n,n,n,34.0
COc1cccc(CNC(=O)[C@@H]2CCCN2C(=O)[C@H]2CCCCN2C(=O)c2c(F)cccc2F)c1,n,n,n,n,n,n
c1ccc(-n2nnnc2Oc2ccc(-c3nnco3)cc2)cc1,n,n,n,n,83.8,79.0
O=C(Nc1ccc(NC(=O)c2ccco2)nc1)c1cccnc1,n,n,n,21.2,n,n
Cc1cc(N)cc(C)c1-c1c(Br)cc(N)cc1Br,n,n,n,n,n,n
CN1CCN(C(=O)/C(=C/c2ccccc2)c2ccccc2)CC1,53.5,n,n,n,n,27.6
CCCCCn1c(=O)[nH]c2cc(C(=O)NCCc3ccc(OC)c(OC)c3)ccc2c1=O,n,n,n,n,n,n
CSc1nnc(-c2cccc(C)c2)n1N,n,n,n,32,n,n
COc1ccc(Cn2ccnc2)cc1Br,29,n,n,n,n,n

# From PubChem
